Measured values: ChEMBL document CHEMBL1177835, “A note to the biological activity of benzoxazine derivatives containing the thioxo group” (Eur J Med Chem, 2010)
Converted amounts (≈) assume the structure as drawn.

Legend:
[1] = tested on: Mycobacterium tuberculosis; test: Antimycobacterial activity against Mycobacterium tuberculosis CNCTC My 331/88 after 21 days by microdilution method; assay type: functional; details: CNCTC My 331/88, 504 h
How it was run: (§1)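 MIC determined by a dilution micromethod. Strains came from the Czech National Collection of Type Cultures, Prague. Compounds were added to the medium as DMSO solutions. Each inoculum was also plated in parallel on Löwenstein–Jensen medium to check its sterility and growth. The M. avium strain is identical with ATCC 25291 and resistant to INH.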

Mycobacterium kansasii [2] = test: Antimycobacterial activity against Mycobacterium kansasii 6509/96 after 14 days by microdilution method; assay type: functional
How it was run: (§2)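 Dilution micromethod for MIC; compounds added to medium as DMSO solutions. Each strain also inoculated onto Löwenstein–Jensen medium to control inoculum sterility and growth. Strain 6509/96 is a clinical isolate; CNCTC strains from the Czech national type culture collection.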

Mycobacterium avium [3] = test: Antimycobacterial activity against Mycobacterium avium CNCTC My 330/88 after 14 days by microdilution method; assay type: functional; details: CNCTC My 330/88, 336 h; how it was run: as §1
Mycobacterium kansasii [4] = test: Antimycobacterial activity against Mycobacterium kansasii CNCTC My 235/80 after 14 days by microdilution method; assay type: functional; details: CNCTC My 235/80, 336 h; how it was run: as §2
Mycobacterium kansasii [5] = test: Antimycobacterial activity against Mycobacterium kansasii 6509/96 after 21 days by microdilution method; assay type: functional; details: 6509/96, 504 h; how it was run: as §2
K562 = test: Antiproliferative activity against human K562 cells after 72 hrs by celltiter-blue assay; assay type: functional, cell-based
How it was run: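 K-562 grown in RPMI 1640 with ultraglutamine, gentamicin, 10% heat-inactivated FBS at 37 °C; about 10,000 cells/well. Compounds dissolved in DMSO and diluted in DMEM, incubated 72 h at 37 °C, 5% CO2. Viability read by CellTiter-Blue resazurin reduction. GI50 taken where the dose-response curve crosses 50% of untreated control.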

[6] = tested on: Mycobacterium tuberculosis; test: Antimycobacterial activity against Mycobacterium tuberculosis CNCTC My 331/88 after 14 days by microdilution method; assay type: functional; details: CNCTC My 331/88, 336 h; how it was run: as §1
HeLa = test: Cytotoxicity against human HeLa cells after 72 hrs by using methylene blue staining; assay type: functional, cell-based
How it was run: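 HeLa cells in RPMI 1640 with supplements, preincubated 48 h without compound. Compound dilutions were then applied to subconfluent monolayers for 72 h at 37 °C, 5% CO2. Cells were glutaraldehyde-fixed, stained with 0.05% methylene blue, eluted with 0.33 N HCl and read at OD 660 nm. CC50 taken at 50% intersection versus negative control.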

Mycobacterium kansasii [7] = test: Antimycobacterial activity against Mycobacterium kansasii CNCTC My 235/80 after 21 days by microdilution method; assay type: functional; details: CNCTC My 235/80, 504 h; how it was run: as §2
Mycobacterium avium [8] = test: Antimycobacterial activity against Mycobacterium avium CNCTC My 330/88 after 21 days by microdilution method; assay type: functional; details: CNCTC My 330/88, 504 h; how it was run: as §1
HUVEC = test: Antiproliferative activity against HUVEC after 72 hrs by using methylene blue staining; assay type: cell-based; details: human
How it was run: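 HUVEC in culture medium with ultraglutamine, gentamicin, 10% heat-inactivated FBS, 37 °C. Harvested in log phase by trypsinization; about 10,000 cells/well. Compounds in DMSO, diluted in DMEM, incubated 72 h at 37 °C, 5% CO2. Cells then glutaraldehyde-fixed, stained with 0.05% methylene blue for 15 min, eluted with 0.33 N HCl, OD 660 nm. GI50 taken at 50% intersection versus untreated control.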

O=c1oc2ccc(Cl)cc2c(=O)n1Cc1ccc(F)cc1
MIC [1]: 32 µM (≈ 9.78 µg/mL) | Activity (Mycobacterium kansasii [2]): Toxic | MIC (Mycobacterium avium [3]): 32 µM (≈ 9.78 µg/mL) | MIC (Mycobacterium kansasii [4]): 62.5 µM (≈ 19.1 µg/mL) | MIC (Mycobacterium kansasii [5]): 125 µM (≈ 38.2 µg/mL) | Activity (K562): Toxic | MIC [6]: 32 µM (≈ 9.78 µg/mL) | Activity (HeLa): Toxic | MIC (Mycobacterium kansasii [7]): 62.5 µM (≈ 19.1 µg/mL) | MIC (Mycobacterium avium [8]): 32 µM (≈ 9.78 µg/mL) | Activity (HUVEC): Toxic
